Data taken from PMC9979266 (Acta Pharmaceutica Sinica. B, 2022).

Assays:
[1] = test system: TGF-β1-induced A549 cells; assay: Marker expression; type: cell-based, human; details: n = 3; for miR-23b-5p expression after inhibitor treatment: 10 μmol/L pretreatment, qPCR
Procedure, shortened: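 A549 in RPMI 1640 + 10% FBS, plated 24 h, serum-starved overnight. Three pathway inhibitors at 10 μmol/L added 30 min before TGF-β1 (5 ng/mL) plus test peptide. Harvest: RNA/protein at 48 h, phosphoproteins at 1 h. Western: 30 μg protein, 10% SDS-PAGE, ECL, GAPDH-normalised. qPCR: 2−ΔΔCt with GAPDH (mRNA) or U6 (miRNA) reference. At least three independent replicates, mean ± SD.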

NIH3T3 cells = assay: MTT cell cytotoxicity assay, NIH3T3; type: cell-based, murine; details: 10–160 μmol/L, 24 h, n = 3

Row | Molecule | miR-23b-5p expression after inhibitor treatment [1] | Cytotoxicity against NIH3T3 cells (NIH3T3 cells) | AQP5 expression after inhibitor pretreatment ([1]; 10 μmol/L, 30 min pretreatment, Western blot)
1 | C[S+]([O-])c1ccc(-c2nc(-c3ccncc3)c(-c3ccc(F)cc3)[nH]2)cc1 (stereo not drawn) [SB203580] | reduced | – | –
2 | DHANPQIR-NH2 [DR3dA] | – | no toxicity | –
3 | COc1cccc(-c2cc(=O)c3ccccc3o2)c1N [PD98059] | reduced | – | elevated
4 | DHAAPQIR-NH2 [DR3d4dA] | – | no toxicity | –
5 | DHNAPQIR-NH2 [DR4dA] | – | no toxicity | –
